Calls of active or inactive are those of the source. No cut-off for these calls is given here.

One assay has as its system RAW264.7. The experiment in a line: Anti-inflammatory activity in mouse RAW264.7 cells assessed as inhibition of LPS-induced NO production at 40 uM. Format: functional, cell-based.
In the next assay the test system is SW480. The assay can be described thus: Cytotoxicity against human SW480 cells at 40 uM after 48 hrs by MTT assay. Format: functional, cell-based. A general note: Tetrazolium assays rely on reduction of a dye to a coloured formazan, in cell work by metabolically active cells.
Another assay deals with SMMC-7721. The assay can be described thus: Cytotoxicity against human SMMC7721 cells at 40 uM after 48 hrs by MTT assay. Format: functional, cell-based.
Assay [1] concerns Mus musculus. The assay can be described thus: Antinociceptive activity in Kunming mouse model of acetic-acid-induced writhing assessed as inhibition of writhing numbers at 5 mg/kg measured for 30 mins relative to control. The format is functional. The note with it: for inhibition in vivo at 5 mg/kg: 0.5 h. An outline of the steps: (§1)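 Acetic-acid-induced writhing model in Kunming mice (10 per group); doses 0.2, 1.0 and 5.0 mg/kg; vehicle-treated and morphine positive-control groups; inhibition of writhing relative to vehicle; mean ± SEM; one-way ANOVA with Bonferroni test. Animal work approved by institutional ethics committee.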

For another assay, the system named is A549. The experiment in a line: Cytotoxicity against human A549 cells at 40 uM after 48 hrs by MTT assay. Format: functional, cell-based.
Assay [2] addresses T1, Tyrosine-protein phosphatase non-receptor type 1 (Homo sapiens) (UniProt P18031).
T1 sequence (whole entry): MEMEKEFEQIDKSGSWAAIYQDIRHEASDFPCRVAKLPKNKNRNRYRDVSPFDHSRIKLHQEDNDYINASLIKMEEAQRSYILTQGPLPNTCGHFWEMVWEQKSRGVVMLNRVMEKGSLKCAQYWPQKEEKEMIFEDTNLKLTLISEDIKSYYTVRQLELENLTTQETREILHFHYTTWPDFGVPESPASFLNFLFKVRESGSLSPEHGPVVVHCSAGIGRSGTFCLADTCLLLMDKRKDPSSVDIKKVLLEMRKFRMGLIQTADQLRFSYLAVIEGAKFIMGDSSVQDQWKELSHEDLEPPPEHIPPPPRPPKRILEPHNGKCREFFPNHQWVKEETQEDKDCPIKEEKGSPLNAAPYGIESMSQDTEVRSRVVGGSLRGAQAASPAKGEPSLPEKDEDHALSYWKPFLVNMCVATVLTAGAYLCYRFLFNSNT
The experiment in a line: Inhibition of recombinant human PTP1B at 40 uM using pNPP as substrate preincubated for 10 mins followed by substrate addition and measured after 30 mins at 5 mins time interval for 30 mins.

In another assay the test system is MCF7. The experiment in a line: Cytotoxicity against human MCF7 cells at 40 uM after 48 hrs by MTT assay. The format is functional, cell-based.
The test system of a further assay is HL-60. The assay can be described thus: Cytotoxicity against human HL60 cells at 40 uM after 48 hrs by MTT assay. The format is functional, cell-based.
For assay [3], the system named is Mus musculus. The assay can be described thus: Antinociceptive activity in Kunming mouse model of acetic-acid-induced writhing assessed as inhibition of writhing numbers at 0.2 mg/kg measured for 30 mins relative to control. Format: functional. The note with it: 0.5 h. An outline of the steps:
as §1

Assay [4] concerns Mus musculus. The experiment in a line: Antinociceptive activity in Kunming mouse model of acetic-acid-induced writhing assessed as inhibition of writhing numbers at 1 mg/kg measured for 30 mins relative to control. Format: functional. The note with it: 0.5 h. An outline of the steps:
as §1
In general terms: An intraperitoneal irritant provokes the stretching counted in writhing tests.

As for `C=C1[C@@H]2CC[C@@H]3[C@@H](O)[C@@]2(C[C@@H](O)[C@@]2(O)[C@H]1C[C@H](O[C@@H]1O[C@H](CO)[C@@H](O)[C@H](O)[C@H]1O)C2(C)C)C[C@@]3(C)O`, the inhibition entry (in the assay with RAW264.7; in assay [2]) was “inactive” in each case. Further, the result with SW480, in the assay on SMMC-7721, in the assay on A549, in the assay with MCF7 and with HL-60 was inactive. The inhibition in vivo at 5 mg/kg in the assay with Mus musculus [1] is > 50%.

`C=C1[C@H]2C[C@H](O[C@@H]3O[C@H](CO)[C@@H](O)[C@H](O)[C@H]3O)C(C)(C)[C@]2(O)CC[C@@]23C[C@@H](CC[C@@H]12)[C@](C)(O)C3`: the inhibition entry (in the assay on RAW264.7; in assay [2]) was “inactive” each time. Moreover, the outcome in the assay with SW480, in the assay with SMMC-7721, in the assay on A549, in the assay with MCF7 and in the assay with HL-60 was inactive. In addition, in the assay with Mus musculus [1], the inhibition in vivo at 5 mg/kg is 82.3%. The inhibition in vivo at 0.2 mg/kg in the assay on Mus musculus [3] was found to be 46.1%. In the assay with Mus musculus [4], the inhibition in vivo at 1 mg/kg was determined as 58.7%.

As for `C=C1[C@@H]2CC[C@@H]3C[C@@]2(C[C@@H](O)[C@@]2(O)[C@H]1C[C@H](O[C@@H]1O[C@H](CO)[C@@H](O)[C@H](O)[C@H]1O)C2(C)C)C[C@@]3(C)O`, the inhibition result (with RAW264.7; in assay [2]) was “inactive” in each case. Moreover, the outcome in the assay with SW480, in the assay on SMMC-7721, with A549, with MCF7 and in the assay on HL-60 was inactive. Further, in the assay with Mus musculus [1], the inhibition entry was “Active”.

Regarding `C=C1[C@H]2C[C@H](O[C@@H]3O[C@H](CO)[C@@H](O)[C@H](O)[C@H]3O)C(C)(C)[C@@]2(O)[C@H](O)C[C@@]23C[C@@H](CC[C@@H]12)[C@](C)(O)C3`, the inhibition result (in the assay with RAW264.7; in the assay with Mus musculus [1]; in [2]) was “inactive” throughout. The result in the assay on SW480, with SMMC-7721, in the assay with A549, in the assay on MCF7 and in the assay with HL-60 was inactive.

Usually inhibition in vivo stands for the percentage by which the read-out fell short of the control.

(Values after ChEMBL document CHEMBL4382232, “Grayanane Diterpenoid Glucosides from the Leaves of Rhododendron micranthum and Their Bioactivities Evaluation” (2018).)
